Experimental data: paper PMC4143156 (Journal of immunology (Baltimore, Md. : 1950), 2008)
Read-outs that look alike come from different tables or passages of the source.

Legend:
[1] = molecular target: Water soluble DQ2 (sDQ2), thrombin-cleaved (human); assay: peptide dissociation followed by MALDI-TOF MS
[2] = molecular target: Water soluble DR3 (sDR3), thrombin-cleaved (human); assay: peptide dissociation followed by MALDI-TOF MS
water soluble DQ2 (sDQ2) = water soluble DQ2 (sDQ2) (Homo sapiens, UniProt P01909+P01920, A45G/A70V/D89A/E106A/E77G/E98D/H199R/L107V/N214S/P84L/P87L/T103K/T109R/T172A/T60S/V78E/V99I/Y58L/Y62S/Y69I/Y79F); type: binding; conditions: ratio of t1/2 without DM to t1/2 with 6 μM DM; sDQ2 complexes
[3] = molecular target: HLA-DQ2 (DQA1*0501, DQB1*0201) (Homo sapiens, UniProt P01909+P01920, A45G/A70V/D89A/E106A/E77G/E98D/H199R/L107V/N214S/P84L/P87L/T103K/T109R/T172A/T60S/V78E/V99I/Y58L/Y62S/Y69I/Y79F); conditions: DQ2 affinity purified from B-LCL; ref [3],[4]; cited from earlier work
water soluble DR3 (sDR3) [4] = molecular target: water soluble DR3 (sDR3) (Homo sapiens, UniProt P01903+P01911, A100K/A102G/A103R/A169T/F55Y/I96L/K41T/L162R/M171V/P40S/Q125H/Q178H/Q39Y/R42S/S66N/T106N/W38E/Y61H); type: binding; conditions: ratio of t1/2 without DM to t1/2 with 6 μM DM; sDR3 complex; listed as DR3-CLIP1
Outline: (§1)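 Incubated at 37°C, pH 5.0 citrate phosphate, ±6 μM soluble DM, with 35 μM competitor MT 65kDa 3-13; stopped with cold pH 7.2 buffer. Released peptides were quantified by MALDI-TOF MS against added isotopic indicator peptides.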

water soluble DR3 (sDR3) [5] = type: binding, human; conditions: pH 5, without DM
Outline: as §1

[6] = molecular target: HLA-DQ2 (DQA1*0501, DQB1*0201) (human (endogenous in B-LCL)); assay: affinity purification with mass spectrometry
[7] = molecular target: HLA-DQ2 (DQA1*0501, DQB1*0201) (human (endogenous in B-LCL)); assay: affinity purification with mass spectrometry; remark: listed apart in the source
[8] = molecular target: HLA-DR3 (DRA1*0101, DRB1*0301) (human (endogenous in B-LCL)); assay: affinity purification with mass spectrometry

Which results are given for “CLIP1 M91A released peptide of sDQ2-CLIP1 M91A”?
t1/2 of DM-mediated dissociation (6 μM DM) [1]: 0.7 h; t1/2 of spontaneous dissociation [1]: 13.1 h

Which t1/2 of DM-mediated dissociation (6 μM DM) [1] does the source give for “CLIP1 M91P released peptide of sDQ2-CLIP1 M91P” here?
Its t1/2 of DM-mediated dissociation (6 μM DM) is 8.9 h.

What about the t1/2 of spontaneous dissociation [1] of the same molecule?
The t1/2 of spontaneous dissociation was 93.6 h.

For “CLIP1 released peptide of sDQ2-CLIP1 and sDR3-CLIP1”, which t1/2 of DM-mediated dissociation (6 μM DM) [1] is on record?
The t1/2 of DM-mediated dissociation (6 μM DM) was 9 h.

And the t1/2 of spontaneous dissociation [1]?
The t1/2 of spontaneous dissociation was 144 h.

And the t1/2 of DM-mediated dissociation (6 μM DM) [2]?
The t1/2 of DM-mediated dissociation (6 μM DM) was 0.25 h.

And the t1/2 of spontaneous dissociation [2]?
The t1/2 of spontaneous dissociation was 61.5 h.

With CLIP2 released peptide of sDQ2-CLIP2 as the molecule, how does the t1/2 of DM-mediated dissociation (6 μM DM) [1] read?
The t1/2 of DM-mediated dissociation (6 μM DM) was 5 h.

What about the t1/2 of spontaneous dissociation [1] of the same molecule?
The t1/2 of spontaneous dissociation was 142 h.

Which “DM-mediated increase in dissociation” value (water soluble DQ2 (sDQ2)) does the source give for RDSGMATPLLMQALPM GALGAGSLVPR [CLIP2] here?
The value was 28x.

And the “IC50 values/affinity for DQ2 compared to conventional CLIP (CLIP1) peptides” value [3]?
Its value is “lower”.

Which “DM-mediated increase in dissociation” value (water soluble DQ2 (sDQ2)) does the source give for “RDSGPVSKARMATPLLMQAGAGSLVPR [CLIP1 M91A]” here?
The value was 19x.

Which results are given for RDSGPVSKMRMATPLLMQAGAGSLVPR [CLIP1]?
DM-mediated increase in dissociation (water soluble DQ2 (sDQ2)): 16x; DM-mediated increase in dissociation (water soluble DR3 (sDR3) [4]): 246x; Faster spontaneous release from DR3 compared to CLIP1 and CLIP2 from sDQ2 (water soluble DR3 (sDR3) [5]): 2 fold

Which “DM-mediated increase in dissociation” value (water soluble DQ2 (sDQ2)) does the source give for “RDSGPVSKPRMATPLLMQAGAGSLVPR [CLIP1 M91P]” here?
Its value is 11x.

B1: Ii81-103 (peptide)
peptide: LPKPPKPVSKMRMATPLLMQALP
With B1 as the molecule, how does the pmol of peptide eluted from 50 μg of affinity-purified class II [6] read?
Its pmol of peptide eluted from 50 μg of affinity-purified class II is 71.1 pmol.

What about the pmol of peptide eluted from 50 μg of affinity-purified class II [7] of the same molecule?
Its pmol of peptide eluted from 50 μg of affinity-purified class II is 79.5 pmol.

B2: Ii93-108 (peptide)
peptide: MATPLLMQALPMGALP
What does the source list for B2?
pmol of peptide eluted from 50 μg of affinity-purified class II [6]: 156 pmol; pmol of peptide eluted from 50 μg of affinity-purified class II [7]: 159 pmol

B3: Ii81-104 (peptide)
peptide: LPKPPKPVSKMRMATPLLMQALPM
For B3, which pmol of peptide eluted from 50 μg of affinity-purified class II [8] is on record?
The pmol of peptide eluted from 50 μg of affinity-purified class II was 42.4 pmol.

B4: Ii93-109 (peptide)
peptide: MATPLLMQALPMGALPQ
With B4 as the molecule, how does the pmol of peptide eluted from 50 μg of affinity-purified class II [6] read?
The pmol of peptide eluted from 50 μg of affinity-purified class II was 3.8 pmol.

B5: Ii82-103 (peptide)
peptide: PKPPKPVSKMRMATPLLMQALP
For B5, which pmol of peptide eluted from 50 μg of affinity-purified class II [6] is on record?
Its pmol of peptide eluted from 50 μg of affinity-purified class II is 36.8 pmol.

And the pmol of peptide eluted from 50 μg of affinity-purified class II [7]?
Its pmol of peptide eluted from 50 μg of affinity-purified class II is 16.5 pmol.

What about the pmol of peptide eluted from 50 μg of affinity-purified class II [8] of the same molecule?
The pmol of peptide eluted from 50 μg of affinity-purified class II was 113 pmol.

B6: Ii81-101 (peptide)
peptide: LPKPPKPVSKMRMATPLLMQA
With B6 as the molecule, how does the pmol of peptide eluted from 50 μg of affinity-purified class II [6] read?
The pmol of peptide eluted from 50 μg of affinity-purified class II was 88.4 pmol.

What about the pmol of peptide eluted from 50 μg of affinity-purified class II [7] of the same molecule?
The pmol of peptide eluted from 50 μg of affinity-purified class II was 31.5 pmol.

And the pmol of peptide eluted from 50 μg of affinity-purified class II [8]?
Its pmol of peptide eluted from 50 μg of affinity-purified class II is 106 pmol.
